Compounds with a hit are over-represented: about 1.3% of the library has one in this group of screens.
PP1 inh: PP1-alpha phosphatase inhibitors, primary screen, counter-screen for PP5 inhibitor project, biochemical, fluorescence, OMFP substrate, single point; 320,000 tested, 0.9% active; inhibition, % at 6.7 µM; purified PP1alpha; Serine/threonine-protein phosphatase PP1-alpha catalytic subunit (Homo sapiens), P62136; AID 2235, 2010;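 active = inhibition above the mean inhibition of all tested compounds plus 3 SD, computed separately for each screening campaign, cut at about 15% in these data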
NR2E3 ag-1: inhibitors of NR2E3-RetCOR corepressor binding, primary screen, NR2E3 agonist project, biochemical, TR-FRET, GST-NR2E3, biotin-RetCOR | Photoreceptor-specific nuclear receptor (Homo sapiens), Q9Y5X4 | 1536-well | inhibition of corepressor binding, % at 4.78 µM | 320,000 tested, 0.12% active;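 active = percent inhibition above the cutoff of mean plus 3 SD of all tested compounds, set per screening campaign, cut at about 20% in these data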;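 also: 0% = DMSO wells and 100% = biotin wells as full block of FRET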
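Test system – NR2E3–RetCOR corepressor complex · Quantity – NR2E3 fusion 1.35 nM · Buffer or medium – Tris pH 7.5 · Incubation – Compound–protein incubation for 5 h at 4 °C · Technique – TR-FRET, Eu(K)-anti-GST donor, streptavidin-D2 acceptor, ex 340, em 617/671 nm · Evaluation – percent inhibition of 671/617 nm emission ratio versus biotin and DMSO controls · Plate – 1536-well format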
NR2E3 ag-2: NR2E3 agonists in two-hybrid cells, primary screen, cell-based, luminescence, CHO-S, Gal4-NCOR/VP16-NR2E3 | AID 602229, 2012 | inhibition of corepressor binding, % at 3.98 µM | Photoreceptor-specific nuclear receptor (Homo sapiens), Q9Y5X4 | 360,000 tested, 0.35% active | luciferase;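 active = inhibition above the mean of all tested compounds plus 3 SD, cut at about 70% in these data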;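 also: 0% = DMSO with NR2E3 transfected cells and 100% = cells lacking NR2E3 construct; higher means lower luciferase signal from less NR2E3 corepressor binding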
PP5 inh: PP5 phosphatase inhibitors, primary screen, biochemical, fluorescence. Serine/threonine-protein phosphatase 5 (Homo sapiens), P53041. inhibition, % at 6.7 µM. purified PP5c, OMFP substrate fluorescence. 320,000 tested, 0.18% active;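 active = inhibition above the campaign's mean inhibition across all tested compounds plus 3 SD, cut at about 9.5% in these data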;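 also: 0% = DMSO only and 100% = 100 µM cantharidin control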
Target sequence (P53041 whole entry, looked up): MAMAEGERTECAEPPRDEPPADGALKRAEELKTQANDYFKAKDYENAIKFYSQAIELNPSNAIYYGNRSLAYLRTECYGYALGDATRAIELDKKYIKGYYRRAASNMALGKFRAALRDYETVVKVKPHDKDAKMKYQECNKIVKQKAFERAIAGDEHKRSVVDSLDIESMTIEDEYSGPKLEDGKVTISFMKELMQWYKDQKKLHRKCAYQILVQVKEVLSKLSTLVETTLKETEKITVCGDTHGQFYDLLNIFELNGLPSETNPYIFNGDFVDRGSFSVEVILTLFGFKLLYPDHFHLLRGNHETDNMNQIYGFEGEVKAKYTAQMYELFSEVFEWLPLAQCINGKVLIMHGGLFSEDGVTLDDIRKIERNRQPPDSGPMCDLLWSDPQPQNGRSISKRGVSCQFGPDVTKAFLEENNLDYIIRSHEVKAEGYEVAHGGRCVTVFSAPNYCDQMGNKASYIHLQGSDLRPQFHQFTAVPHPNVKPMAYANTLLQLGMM
PP1 confirm: PP1 phosphatase inhibitors, confirmation, biochemical, fluorescence, OMFP substrate, triplicate. shares compounds with PP1 inh. purified PP1alpha. inhibition, % at 6.7 µM. 1,900 tested, 52% active. AID 2358, 2010;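 active = mean PP1 inhibition above a set limit taken from the earlier primary screen, cut at about 15% in these data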
PP5 counter: PP5 phosphatase inhibition by PP1 hits, confirmation, counter-screen for PP1 inhibitor project, biochemical, fluorescence, triplicate; 1,900 tested, 4% active; inhibition, % at 6.7 µM; AID 2360, 2010; purified PP5c, OMFP fluorescence; shares compounds with PP1 inh;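 active = mean PP5 inhibition over triplicate wells above about 9.5% taken from the earlier PP1 screen, limit read from the data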
* marks the source's active call; other numbers are inactive results; · = no result shown.

SMILES	PP1 inh	NR2E3 ag-1	NR2E3 ag-2	PP5 inh	PP1 confirm	PP5 counter
COC(=O)Cn1c(=NC(=O)c2nc3ccccc3s2)sc2cc(S(C)(=O)=O)ccc21	0.4	-0.1	·	-1.0	·	·
CCNC(=O)CSC1=N/C(=C\c2ccc(O)c(OCC)c2)C(=O)N1c1ccc(OC(F)F)cc1	17.7*	-1.8	-8.7	2.1	19.4*	-6.4
COc1ccc(/C=N/N2C(=O)CSC2=S)cc1Br	25.1*	2.1	-20.7	-1.1	22.1*	0.6
Clc1ccc(OCc2nc(-c3ccccn3)no2)c(Br)c1	-2.5	1.3	-185.9	-0.2	·	·
CC(=O)c1ccc(-c2cnc3c(NC=O)cc(-c4ccccc4Oc4ccccc4)cn23)cc1	·	·	19.2	·	·	·
O=C1CC(Cc2ccccc2)C(=O)N1CCc1ccc2c(c1)OCO2 (centres undefined)	1.6	-0.4	-17.6	1.0	·	·
COc1ccc(-n2c(SCC(=O)Nc3sc4c(c3C#N)CCCC4)nnc2-c2ccccc2OC)cc1	17.8*	0.9	-21.0	3.2	4.3	-0.7
COc1ccc(/C=N/Nc2cc(C)nc3ccc(Br)cc23)cc1	22.1*	-1.8	-17.9	3.3	-6.0	6.1
COc1ccc(C(CNC(=O)c2ccc(-c3ccccc3)cc2)N(C)C)cc1OC (centres undefined)	43.2*	-2.1	-11.6	2.5	-2.4	1.4
CCn1c(SCc2nc3scc(-c4ccccc4)c3c(=O)[nH]2)nnc1-c1cccs1	8.5	2.8	20.4	2.7	·	·
c1ccc(Cn2c[n+](Cc3ccccc3)c3ccccc32)cc1	-8.3	0.6	-9.8	-2.2	·	·
CCOC(=O)Cn1c(=NC(=O)CSC(C)=O)sc2ccccc21	-0.3	0.7	-31.4	-2.0	·	·
CN1CCC(NC(=O)Nc2cccc(C(F)(F)F)c2)CC1	-3.0	2.6	-11.7	2.6	·	·
N=C1/C(=C\c2ccc(-c3cccc(C(=O)O)c3)o2)C(=O)N=C2SC=C(c3ccccc3)N12	44.9*	1.8	-30.2	0.9	31.9*	-2.2
Cc1cccnc1NC(=O)CNC(=O)c1sc2ccccc2c1Cl	-4.2	3.6	-42.1	5.6	·	·
N#Cc1c(N2CCN(C(=O)c3ccccc3Cl)CC2)nc(-c2ccccc2)c2c1CCCC2	-2.2	-3.0	-8.2	-0.1	·	·
CC(C)c1ccc(/C=C2\SC(=O)N(CC(=O)NC3C=CS(=O)(=O)C3)C2=O)cc1 (centres undefined)	28.4*	-2.2	-32.8	2.5	32.5*	-3.1
C#CCn1c(=NC(=O)c2cc(Cl)sc2Cl)sc2cc(S(N)(=O)=O)ccc21	19.1*	1.6	-8.7	1.9	25.4*	-0.9
O=C(CSC(=S)N1CCOCC1)Nc1nc(-c2ccccc2)c(-c2ccccc2)o1	18.4*	4.2	6.6	0.9	10.6	-3.0
CCCOc1ccccc1/C=C(\C#N)C(=O)Nc1cccnc1	-5.8	-2.9	-5.5	-1.1	·	·
Cc1cc(C2=NNC(=NC3CCCCC3)SC2)c(C)n1-c1c(C)n(C)n(-c2ccccc2)c1=O	18.6*	2.4	-47.6	1.7	-0.4	-2.8
Cc1ccc2nc(-c3cccc(SC4CCCCC4)c3)c(NCc3ccccc3)n2c1	·	·	14.9	·	·	·
CC(=O)c1cccc(NC(=O)Cn2cnc(S(=O)(=O)N3CCC(C)CC3)c2)c1	-2.7	1.6	16.4	-1.4	·	·
CC(C)(C)OC(=O)[C@H](Cc1ccccc1)NC(=O)c1nc[nH]c1C(=O)N[C@@H](Cc1ccccc1)C(=O)OC(C)(C)C	13.7	-1.3	28.4	7.2	·	·
O=C(Cc1ccccc1)NC1(O)C(=O)c2ccccc2C1=O	-2.8	-8.2	7.4	7.1	·	·
SMILES	PP1 inh	NR2E3 ag-1	NR2E3 ag-2	PP5 inh	PP1 confirm	PP5 counter
CC(C)NC(=O)c1cc(-c2ccc(F)cc2OC(C)C)n[nH]1	·	·	-31.6	·	·	·
COCCn1c(C)cc(C2=NNC(=Nc3ccc(OC)cc3)SC2)c1C	20.5*	-1.5	-22.4	0.6	8.2	-2.8
Cc1nn(CCc2nn[nH]n2)c2nc(-c3ccc(C4CCCCC4)cc3)cc(C(F)(F)F)c12	17.6*	-3.4	-9.1	5.2	25.5*	3.0
CCOCCCNC(=O)c1ccc2c(=O)n(Cc3ccc4c(c3)OCO4)c(=S)[nH]c2c1	-3.2	2.0	-10.0	-1.8	·	·
COc1cccc(OC)c1OCCCN1CCC(Cc2ccccc2)CC1	7.8	3.9	-5.4	1.4	·	·
FC(F)(F)c1ccc(C2[C@H]3CN(Cc4cccnc4)[C@H](c4ccccc4)C34CC2(c2cccnc2)C4)cc1 (some centres undefined)	18.9*	-2.1	-1.5	5.4	7.1	-0.6
Cc1cc(/C=N/n2cnnc2)c(C)n1-c1ccc(Cl)cc1	-3.6	2.6	0.9	3.5	·	·
COc1cc(/C=C2/NC(=O)N(CC(=O)Nc3ccc(C)cc3)C2=O)ccc1Oc1ccc([N+](=O)[O-])cn1	19.4*	-1.6	-19.3	-1.2	23.4*	-2.2
CC1(C(=O)NS(=O)(=O)c2ccc3c(c2)CCO3)CCN1C(=O)CCC1CCCC1 (centres undefined)	·	·	-2.6	·	·	·
COc1cccc(OC)c1C(=O)Nc1ccncc1	-0.3	1.2	15.3	-0.6	·	·
Cn1nnnc1Sc1ncnc2scc(-c3cccc(S(C)(=O)=O)c3)c12	-5.0	4.9	-14.5	1.0	·	·
CCOC(=O)C1=C(c2ccccc2)NC(N)=NC1c1ccc(OCc2ccc(C(=O)OC)cc2)cc1 (centres undefined)	43.8*	0.9	-1.8	1.9	31.4*	-4.0
CCSc1nnc(NC(=O)C2Cc3ccccc3CN2S(=O)(=O)CC)s1 (centres undefined)	5.0	-0.6	-6.3	1.0	·	·
CCOC(=O)C1(C)C=C(Nc2ccccc2)C(=O)N1c1ccccc1 (centres undefined)	29.1*	2.5	9.5	0.9	0.8	-2.4
O=C(Nc1ccncc1)Nc1cccc(C(F)(F)F)c1	1.3	1.2	14.9	1.3	·	·
COc1cc(C(=O)Nc2cc(-c3ccccc3)[nH]n2)cc(OC)c1OC	19.8*	1.3	-4.5	2.3	17.4*	-3.3
O=C1OC(c2ccccc2)c2ccc3ccccc3c21 (centres undefined)	18.8*	0.8	-1.9	3.7	-1.6	-1.7
Cc1cccc(Nc2nc(-c3ccccn3)cs2)n1	63.7*	-3.6	17.8	9.3	52.7*	2.5
Cc1nn(C)c(-c2n[nH]c(=S)n2-c2ccccc2)c1Cl	0.6	7.0	-29.1	1.4	·	·
Cc1nc(-c2ccccn2)nc(SCC(=O)c2ccc(F)cc2)c1Cl	27.2*	-2.6	-17.6	3.2	40.8*	-3.4
O=[N+]([O-])c1cc(Cl)cc(/C=N/NC(=S)Nc2ccc(S(=O)(=O)N3CCOCC3)cc2)c1O	19.0*	2.7	5.3	3.1	19.2*	-0.2
S=C1Cc2ccccc2N1	·	·	22.2	·	·	·
Cc1ccccc1NC(=S)NCC1CCN(C(C)c2ccccc2)C1 (centres undefined)	25.0*	-1.9	-8.4	-1.4	-17.1	-5.0

Screens (PubChem)
